4 molecules from ChEMBL document CHEMBL1155278, “3,4-Diaryl-isoxazoles and -imidazoles as potent dual inhibitors of p38alpha mitogen activated protein kinase and casein kinase 1delta” (J Med Chem, 2009) can be followed below.

Assay [1] deals with Ribosomal protein S6 kinase alpha-3 (Homo sapiens) (UniProt P51812). Kind of assay: Inhibition of RSK2 assessed as residual activity at 10 uM by Cherenkov counting relative to control in presence of 50 uM ATP. Put shortly: (§1)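 Single-concentration profiling at 10 μM in a 78-kinase panel. Kinase activity is expressed as a percentage of control assays run without compound.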
Ribosomal protein S6 kinase alpha-3 (Homo sapiens), sequence (P51812 whole entry): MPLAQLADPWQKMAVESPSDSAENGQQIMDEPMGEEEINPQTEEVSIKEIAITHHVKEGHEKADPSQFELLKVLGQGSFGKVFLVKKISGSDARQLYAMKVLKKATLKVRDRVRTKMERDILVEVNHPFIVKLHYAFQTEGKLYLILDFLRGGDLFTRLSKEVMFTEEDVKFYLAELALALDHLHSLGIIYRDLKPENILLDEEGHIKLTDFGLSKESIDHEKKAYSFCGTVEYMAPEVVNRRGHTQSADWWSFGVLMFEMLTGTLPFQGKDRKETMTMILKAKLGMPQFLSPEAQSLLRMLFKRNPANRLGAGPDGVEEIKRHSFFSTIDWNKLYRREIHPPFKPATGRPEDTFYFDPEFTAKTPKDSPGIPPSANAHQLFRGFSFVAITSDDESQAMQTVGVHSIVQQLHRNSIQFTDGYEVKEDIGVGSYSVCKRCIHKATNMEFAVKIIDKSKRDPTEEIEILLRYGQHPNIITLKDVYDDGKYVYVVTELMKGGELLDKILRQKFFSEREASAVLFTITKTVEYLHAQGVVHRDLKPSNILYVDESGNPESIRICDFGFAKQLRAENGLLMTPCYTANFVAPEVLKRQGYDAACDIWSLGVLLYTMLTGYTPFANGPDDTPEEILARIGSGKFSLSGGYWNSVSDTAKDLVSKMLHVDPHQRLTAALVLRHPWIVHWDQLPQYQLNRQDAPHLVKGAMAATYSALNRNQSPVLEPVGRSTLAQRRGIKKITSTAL
For assay [2], the target named is MAP kinase-activated protein kinase 3 (Homo sapiens) (UniProt Q16644). Description: Inhibition of MAPKAPK3 assessed as residual activity at 10 uM by Cherenkov counting relative to control.
MAP kinase-activated protein kinase 3 (Homo sapiens), sequence (Q16644 whole entry, looked up): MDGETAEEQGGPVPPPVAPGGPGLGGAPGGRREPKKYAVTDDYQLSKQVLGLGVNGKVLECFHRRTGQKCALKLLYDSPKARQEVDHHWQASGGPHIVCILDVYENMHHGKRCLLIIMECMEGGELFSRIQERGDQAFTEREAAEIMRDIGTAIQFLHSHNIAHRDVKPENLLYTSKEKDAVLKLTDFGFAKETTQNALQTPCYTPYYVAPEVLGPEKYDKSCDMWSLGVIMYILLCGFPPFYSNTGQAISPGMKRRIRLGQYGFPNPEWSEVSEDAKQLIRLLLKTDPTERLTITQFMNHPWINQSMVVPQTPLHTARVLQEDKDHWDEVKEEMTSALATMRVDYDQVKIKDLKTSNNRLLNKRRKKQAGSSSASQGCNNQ
Assay [3] has as its target T1, Serine/threonine-protein kinase Chk1 (Homo sapiens) (UniProt O14757).
T1 sequence (whole entry): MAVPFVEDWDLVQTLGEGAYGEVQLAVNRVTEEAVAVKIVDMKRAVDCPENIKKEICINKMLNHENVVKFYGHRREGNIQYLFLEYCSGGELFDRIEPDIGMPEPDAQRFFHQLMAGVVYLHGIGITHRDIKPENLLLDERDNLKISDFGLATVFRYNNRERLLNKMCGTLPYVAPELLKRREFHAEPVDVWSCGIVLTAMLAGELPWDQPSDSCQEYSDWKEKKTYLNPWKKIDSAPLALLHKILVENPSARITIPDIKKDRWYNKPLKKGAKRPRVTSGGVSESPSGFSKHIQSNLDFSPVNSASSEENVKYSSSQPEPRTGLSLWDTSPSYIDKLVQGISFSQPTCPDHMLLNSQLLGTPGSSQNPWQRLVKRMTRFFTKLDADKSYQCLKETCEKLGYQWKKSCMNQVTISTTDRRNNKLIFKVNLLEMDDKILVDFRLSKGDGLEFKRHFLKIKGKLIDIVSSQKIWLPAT
Kind of assay: Inhibition of CHK1 assessed as residual activity at 10 uM by Cherenkov counting relative to control in presence of 20 uM ATP. Put shortly:
(§2)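 Single-point profiling at 10 µM in a panel of 78 protein kinases. Kinase activity is expressed as a percentage relative to control assays without compound.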

Assay [4] can be described thus: Inhibition of CK2 assessed as residual activity at 10 uM by Cherenkov counting relative to control in presence of 5 uM ATP. The method, boiled down:
as §2

For assay [5], the target named is Serine/threonine-protein kinase Nek7 (Homo sapiens) (UniProt Q8TDX7). Kind of assay: Inhibition of NEK7 assessed as residual activity at 10 uM by Cherenkov counting relative to control.
Serine/threonine-protein kinase Nek7 (Homo sapiens), sequence (Q8TDX7 whole entry, looked up): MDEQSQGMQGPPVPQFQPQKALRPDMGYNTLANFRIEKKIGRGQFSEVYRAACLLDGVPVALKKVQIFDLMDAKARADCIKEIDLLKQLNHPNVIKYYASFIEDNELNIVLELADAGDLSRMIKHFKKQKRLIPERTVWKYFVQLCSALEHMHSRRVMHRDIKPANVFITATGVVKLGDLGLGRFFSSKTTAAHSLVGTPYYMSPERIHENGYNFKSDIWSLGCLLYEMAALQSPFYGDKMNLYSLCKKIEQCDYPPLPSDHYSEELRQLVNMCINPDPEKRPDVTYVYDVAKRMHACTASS
Assay [6] deals with T2, Serine/threonine-protein kinase TBK1 (Homo sapiens) (UniProt Q9UHD2).
T2 sequence (whole entry): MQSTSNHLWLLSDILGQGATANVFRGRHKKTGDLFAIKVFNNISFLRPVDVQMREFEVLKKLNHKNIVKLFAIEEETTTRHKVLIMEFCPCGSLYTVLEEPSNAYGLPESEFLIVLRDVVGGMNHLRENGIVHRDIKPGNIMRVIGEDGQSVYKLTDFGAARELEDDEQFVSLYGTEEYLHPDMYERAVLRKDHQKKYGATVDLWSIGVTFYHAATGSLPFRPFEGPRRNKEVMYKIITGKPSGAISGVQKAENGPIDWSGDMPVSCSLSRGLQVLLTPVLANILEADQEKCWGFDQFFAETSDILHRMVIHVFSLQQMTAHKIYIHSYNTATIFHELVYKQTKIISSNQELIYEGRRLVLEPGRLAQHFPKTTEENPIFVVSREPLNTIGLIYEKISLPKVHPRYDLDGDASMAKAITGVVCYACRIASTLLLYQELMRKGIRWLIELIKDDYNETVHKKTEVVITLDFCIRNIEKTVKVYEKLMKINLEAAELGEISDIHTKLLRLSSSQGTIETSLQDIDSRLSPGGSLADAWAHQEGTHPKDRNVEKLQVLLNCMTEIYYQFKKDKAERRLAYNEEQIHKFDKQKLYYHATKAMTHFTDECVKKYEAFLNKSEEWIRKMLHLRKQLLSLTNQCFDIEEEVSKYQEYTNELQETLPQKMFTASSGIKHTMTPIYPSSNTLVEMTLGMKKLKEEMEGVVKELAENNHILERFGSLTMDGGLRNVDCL
Description: Inhibition of TBK1 assessed as residual activity at 10 uM by Cherenkov counting relative to control in presence of 50 uM ATP. The method, boiled down: as §1

The target of assay [7] is Tyrosine-protein kinase SYK (Homo sapiens) (UniProt P43405). Kind of assay: Inhibition of SYK assessed as residual activity at 0.1 uM by Cherenkov counting relative to control in presence of 20 uM ATP. The method, boiled down:
(§3)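 Single-concentration screen at 0.1 μM in a 76-kinase panel. ATP for each kinase was set near its Km for ATP. Residual activity is given as a percentage of control assays without compound, mean of n = 3 ± SD.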

In assay [8] the target is Dual specificity mitogen-activated protein kinase kinase 1 (Homo sapiens) (UniProt Q02750). Kind of assay: Inhibition of MKK1 at 0.1 uM by Cherenkov counting in presence of 5 uM ATP. The method, boiled down:
(§4)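 Single-concentration selectivity screen at 0.1 μM against a panel of 76 protein kinases. Each kinase was run at an ATP level approximating its Km for ATP. Output is mean residual activity as % of the control assay without compound, n = 3 ± SD.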

Assay [9] has as its target Serine/threonine-protein kinase N2 (Homo sapiens) (UniProt Q16513). Kind of assay: Inhibition of PRK2 assessed as residual activity at 0.1 uM by Cherenkov counting relative to control in presence of 5 uM ATP. The method, boiled down: as §3
In assay [10] the target is Calcium/calmodulin-dependent protein kinase kinase 2 (Homo sapiens) (UniProt Q96RR4). Kind of assay: Inhibition of CAMKKbeta assessed as residual activity at 0.1 uM by Cherenkov counting relative to control. Put shortly: (§5)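 Single-concentration screen at 0.1 µM across a panel of 76 protein kinases. Each kinase was run at an ATP concentration approximating its ATP Km. Results are % mean residual activity versus control assays without compound (n = 3 ± SD).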
Calcium/calmodulin-dependent protein kinase kinase 2 (Homo sapiens), sequence (Q96RR4 2-588 limits assumed): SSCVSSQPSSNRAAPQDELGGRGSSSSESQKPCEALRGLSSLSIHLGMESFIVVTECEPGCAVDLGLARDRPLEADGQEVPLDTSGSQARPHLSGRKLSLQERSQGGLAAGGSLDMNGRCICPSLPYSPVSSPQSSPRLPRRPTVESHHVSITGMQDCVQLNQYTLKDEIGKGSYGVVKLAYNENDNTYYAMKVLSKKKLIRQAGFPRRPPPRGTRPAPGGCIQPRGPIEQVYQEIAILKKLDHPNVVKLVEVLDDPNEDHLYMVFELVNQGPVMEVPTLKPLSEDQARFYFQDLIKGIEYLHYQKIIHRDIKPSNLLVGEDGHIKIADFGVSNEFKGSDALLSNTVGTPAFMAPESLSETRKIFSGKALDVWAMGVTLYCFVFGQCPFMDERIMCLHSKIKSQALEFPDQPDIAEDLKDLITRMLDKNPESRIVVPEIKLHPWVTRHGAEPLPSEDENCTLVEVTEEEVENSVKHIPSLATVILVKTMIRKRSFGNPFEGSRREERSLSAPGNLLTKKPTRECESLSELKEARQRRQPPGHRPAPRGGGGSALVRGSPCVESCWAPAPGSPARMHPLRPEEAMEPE

The nature of assay [11]: Inhibition of PHK assessed as residual activity at 0.1 uM by Cherenkov counting relative to control. Put shortly: as §4
Assay [12] deals with Glycogen synthase kinase-3 beta (Homo sapiens) (UniProt P49841). Description: Inhibition of GSK3-beta assessed as residual activity at 0.1 uM by Cherenkov counting relative to control in presence of 5 uM ATP. The method, boiled down:
as §5

Molecules are shown by their SMILES.

Dual specificity mitogen-activated protein kinase kinase 1 (Homo sapiens), sequence (Q02750 whole entry): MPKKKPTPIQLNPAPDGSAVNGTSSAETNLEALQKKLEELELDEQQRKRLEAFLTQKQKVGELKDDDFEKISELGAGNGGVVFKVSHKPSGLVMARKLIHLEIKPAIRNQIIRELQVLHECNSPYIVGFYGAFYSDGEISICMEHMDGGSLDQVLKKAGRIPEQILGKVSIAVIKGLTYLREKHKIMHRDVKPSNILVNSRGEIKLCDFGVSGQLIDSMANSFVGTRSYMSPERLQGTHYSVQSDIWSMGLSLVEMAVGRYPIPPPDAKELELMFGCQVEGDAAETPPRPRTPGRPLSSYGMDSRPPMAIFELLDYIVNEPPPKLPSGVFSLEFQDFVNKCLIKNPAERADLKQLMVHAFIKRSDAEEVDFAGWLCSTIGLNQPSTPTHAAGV
Serine/threonine-protein kinase N2 (Homo sapiens), sequence (Q16513 whole entry, looked up): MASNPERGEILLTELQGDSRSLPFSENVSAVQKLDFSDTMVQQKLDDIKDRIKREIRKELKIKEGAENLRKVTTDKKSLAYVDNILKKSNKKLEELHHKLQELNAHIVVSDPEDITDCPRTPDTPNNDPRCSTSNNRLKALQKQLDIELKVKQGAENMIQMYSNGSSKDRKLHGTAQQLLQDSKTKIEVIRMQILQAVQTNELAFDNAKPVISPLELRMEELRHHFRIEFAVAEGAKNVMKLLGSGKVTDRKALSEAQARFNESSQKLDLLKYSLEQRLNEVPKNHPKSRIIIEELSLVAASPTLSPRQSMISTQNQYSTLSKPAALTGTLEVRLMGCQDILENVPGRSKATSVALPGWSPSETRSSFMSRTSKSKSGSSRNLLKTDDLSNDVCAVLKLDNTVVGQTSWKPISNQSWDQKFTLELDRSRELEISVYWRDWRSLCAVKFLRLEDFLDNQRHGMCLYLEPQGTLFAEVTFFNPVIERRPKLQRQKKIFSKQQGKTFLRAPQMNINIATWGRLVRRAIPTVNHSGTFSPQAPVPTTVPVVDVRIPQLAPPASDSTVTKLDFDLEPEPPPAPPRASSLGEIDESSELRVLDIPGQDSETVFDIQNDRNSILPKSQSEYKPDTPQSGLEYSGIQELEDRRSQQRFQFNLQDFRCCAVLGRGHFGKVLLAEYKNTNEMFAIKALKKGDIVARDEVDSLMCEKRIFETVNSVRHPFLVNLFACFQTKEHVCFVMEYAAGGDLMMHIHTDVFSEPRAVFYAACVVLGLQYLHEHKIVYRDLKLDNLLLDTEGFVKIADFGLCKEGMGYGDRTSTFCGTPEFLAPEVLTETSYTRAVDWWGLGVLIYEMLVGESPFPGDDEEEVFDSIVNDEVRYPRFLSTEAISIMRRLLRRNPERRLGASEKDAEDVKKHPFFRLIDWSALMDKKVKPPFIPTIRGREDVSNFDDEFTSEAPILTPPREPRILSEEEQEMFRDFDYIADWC
Glycogen synthase kinase-3 beta (Homo sapiens), sequence (P49841 whole entry, looked up): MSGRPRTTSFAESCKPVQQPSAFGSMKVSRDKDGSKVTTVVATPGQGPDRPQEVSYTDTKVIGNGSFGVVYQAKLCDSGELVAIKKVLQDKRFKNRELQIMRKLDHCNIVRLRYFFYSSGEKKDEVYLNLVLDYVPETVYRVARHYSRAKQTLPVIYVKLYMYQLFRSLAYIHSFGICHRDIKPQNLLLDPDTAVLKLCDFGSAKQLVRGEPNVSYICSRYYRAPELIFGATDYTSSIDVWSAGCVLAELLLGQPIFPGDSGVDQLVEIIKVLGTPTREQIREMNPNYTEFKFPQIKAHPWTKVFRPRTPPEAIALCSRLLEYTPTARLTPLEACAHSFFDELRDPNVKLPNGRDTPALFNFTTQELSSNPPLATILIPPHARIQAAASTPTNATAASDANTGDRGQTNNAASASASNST

Take `CC(C)c1noc(-c2ccc(F)cc2)c1-c1ccncc1`: the Activity in assay [1] was determined as 120%; in [2], 113%; in [3] it was 102%; in [4], 95%; in assay [5], 100%; in assay [6], 80%.

On to `CC(C)c1onc(-c2ccc(F)cc2)c1-c1ccncc1`, for which the Activity in [1] is 113%; in assay [2], 104%; in assay [3], 91%; in assay [4] it was 96%; in [5] it was 104%; in assay [6], 90%.

Turning to `COc1ccc(/C=C/C(=O)Nc2cc(-c3[nH]c([S+](C)[O-])nc3-c3ccc(F)cc3)ccn2)c(OC)c1` (centres undefined), the Activity in assay [7] was 86%; in assay [9], 96%; in assay [10], 92%; in [11] it was 102%; in assay [12] it was 101%. The inhibition in [8] worked out at 82%.

On to `COc1ccc(/C=C/C(=O)Nc2cc(-c3[nH]c(SC)nc3-c3ccc(F)cc3)ccn2)c(OC)c1`, for which the Activity in assay [7] was determined as 86%; in [9], 95%; in assay [10], 88%; in [11] it was 99%; in assay [12], 81%. Moreover, the inhibition in [8] was 73%.

Usually inhibition stands for the share of the control response that was lost under treatment.
